Experimental data as given in ChEMBL document CHEMBL4138162, “Design and synthesis of small molecule agonists of EphA2 receptor” (Eur J Med Chem, 2018).
Calls of active or inactive are those of the source. The calls are words filed in the database; no cut-off is given here.

Each molecule was assayed against Ephrin type-A receptor 2 (Homo sapiens) (UniProt P29317) (assay: Agonist activity against EphA2 (unknown origin) overexpressed in MDA-MB-231-A2 cells assessed as increase in phosphorylated EphA2 levels at 2 to 50 uM after 30 mins by immunoprecipitation and immunoblot assay relative to 50 uM doxazosin).
Ephrin type-A receptor 2 (Homo sapiens), sequence (P29317 whole entry): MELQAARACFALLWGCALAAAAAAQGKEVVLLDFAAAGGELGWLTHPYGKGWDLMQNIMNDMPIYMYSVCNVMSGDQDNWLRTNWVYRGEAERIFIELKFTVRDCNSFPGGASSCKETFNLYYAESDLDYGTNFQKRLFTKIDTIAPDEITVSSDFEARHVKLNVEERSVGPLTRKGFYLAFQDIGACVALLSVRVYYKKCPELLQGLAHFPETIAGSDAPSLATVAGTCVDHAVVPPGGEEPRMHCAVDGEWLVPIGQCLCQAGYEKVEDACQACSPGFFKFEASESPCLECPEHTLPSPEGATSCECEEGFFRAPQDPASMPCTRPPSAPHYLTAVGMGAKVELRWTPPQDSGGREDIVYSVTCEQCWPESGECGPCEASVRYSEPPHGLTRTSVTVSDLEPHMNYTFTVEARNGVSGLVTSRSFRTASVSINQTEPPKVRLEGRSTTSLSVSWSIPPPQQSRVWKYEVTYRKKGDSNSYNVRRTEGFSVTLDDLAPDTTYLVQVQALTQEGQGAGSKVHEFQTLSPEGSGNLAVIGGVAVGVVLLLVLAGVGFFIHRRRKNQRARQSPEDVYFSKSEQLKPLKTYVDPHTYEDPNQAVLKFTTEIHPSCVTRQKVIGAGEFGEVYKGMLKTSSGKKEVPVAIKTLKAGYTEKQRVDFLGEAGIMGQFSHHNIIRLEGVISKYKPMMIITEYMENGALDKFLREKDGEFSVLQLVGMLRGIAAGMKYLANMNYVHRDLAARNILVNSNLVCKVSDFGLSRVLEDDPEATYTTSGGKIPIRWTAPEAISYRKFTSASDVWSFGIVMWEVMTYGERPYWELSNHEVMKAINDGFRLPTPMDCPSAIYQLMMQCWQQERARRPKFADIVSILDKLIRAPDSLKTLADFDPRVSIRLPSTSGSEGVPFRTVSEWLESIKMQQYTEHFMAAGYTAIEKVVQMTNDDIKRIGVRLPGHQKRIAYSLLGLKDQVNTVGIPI
Type: cell-based
Method in brief: (§1)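 MDA-MB-231 cells stably overexpressing EphA2 (kept in 1 µg/ml puromycin) were plated at 100,000 cells/well, grown 24 h, then treated 30 min with compound (2, 10, 50 µM; DMSO stock at 200× final, 0.5% DMSO vehicle). Lysates in modified RIPA were immunoprecipitated with ephrin-A1-Fc on Protein G beads. Blots were probed for pEphA/B and EphA2, and pEphA2/total EphA2 was quantified by band densitometry.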

With COc1cc2nc(N3CCN(C(=O)c4ccc(I)cc4)CC3)nc(N)c2cc1OC as the molecule, how does the Activity read?
Its Activity is “Active”.

COc1ccc(CC(=O)N2CCN(c3nc(N)c4cc(OC)c(OC)cc4n3)CC2)cc1 was tested. Which Activity did it give?
Its Activity is “Active”.

For COc1cccc(CC(=O)N2CCN(c3nc(N)c4cc(OC)c(OC)cc4n3)CC2)c1, which Activity is on record?
The Activity was “Active”.

Which Activity does the source give for COc1cc2nc(N3CCN(C(=O)c4ccno4)CC3)nc(N)c2cc1OC here?
Its Activity is “inactive”.

How did the Activity turn out when COc1cc2nc(N3CCN(C(=O)Cc4ccc(OCc5ccccc5)cc4)CC3)nc(N3CCCCC3)c2cc1OC was run?
The Activity was “inactive”.

COc1cc2nc(N3CCN(C(=O)c4cccs4)CC3)nc(N)c2cc1OC was tested. Which Activity did it give?
The Activity was “inactive”.

For CCCC(=O)N1CCN(c2nc(N)c3cc(OC)c(OC)cc3n2)CC1, which Activity is on record?
Its Activity is “inactive”.

How did the Activity turn out when COc1cc2nc(N3CCN(C(=O)Cc4ccc(OCc5ccccc5)cc4)CC3)nc(N3CCCC3)c2cc1OC was run?
Its Activity is “inactive”.

Which Activity does the source give for CCOc1cc2nc(N3CCN(C(=O)Cc4ccc(OCc5ccccc5)cc4)CC3)nc(N)c2cc1OCC here?
Its Activity is “inactive”.

COc1cc2nc(N3CCN(C(=O)c4ccc5ccccc5c4)CC3)nc(N)c2cc1OC was tested. Which Activity did it give?
The Activity was “Active”.

Which Activity does the source give for COc1cc2nc(N3CCN(C(=O)C(C)c4ccccc4)CC3)nc(N)c2cc1OC (centres undefined) here?
The Activity was “Active”.

With COc1cc2nc(N3CCN(C(=O)CCCCC(=O)N4CCN(c5nc(N)c6cc(OC)c(OC)cc6n5)CC4)CC3)nc(N)c2cc1OC as the molecule, how does the Activity read?
Its Activity is “inactive”.

COc1cc2nc(N3CCN(C(=O)Cc4ccccc4)CC3)nc(N)c2cc1OC was tested. Which Activity did it give?
The Activity was “Active”.

For COc1cc2nc(N3CCN(C(=O)CCCCCCCCCCC(=O)N4CCN(c5nc(N)c6cc(OC)c(OC)cc6n5)CC4)CC3)nc(N)c2cc1OC, which Activity is on record?
Its Activity is “Active”.

For CCCCCC(=O)N1CCN(c2nc(N)c3cc(OC)c(OC)cc3n2)CC1, which Activity is on record?
The Activity was “inactive”.

COc1cc2nc(N3CCN(C(=O)c4ccc(-c5ccccc5)cc4)CC3)nc(N)c2cc1OC was tested. Which Activity did it give?
Its Activity is “Active”.

With COc1cc2nc(N3CCN(C(=O)Cc4ccc(OCc5ccccc5)cc4)CC3)nc(NC(C)=O)c2cc1OC as the molecule, how does the Activity read?
Its Activity is “inactive”.

With COc1cc2nc(N3CCN(C(=O)C4CCCCC4)CC3)nc(N)c2cc1OC as the molecule, how does the Activity read?
Its Activity is “inactive”.

COc1cc2nc(N3CCN(C(=O)c4ccc5c(c4)OCO5)CC3)nc(N)c2cc1OC was tested. Which Activity did it give?
Its Activity is “Active”.

For CCC(=O)N1CCN(c2nc(N)c3cc(OC)c(OC)cc3n2)CC1, which Activity is on record?
Its Activity is “inactive”.

Which Activity does the source give for COc1cc2nc(N3CCN(C(C)=O)CC3)nc(N)c2cc1OC here?
The Activity was “inactive”.

COc1cc2nc(N3CCN(C(=O)c4ccc(Cl)c([N+](=O)[O-])c4)CC3)nc(N)c2cc1OC was tested. Which Activity did it give?
Its Activity is “inactive”.

With COc1ccc(C(=O)N2CCN(c3nc(N)c4cc(OC)c(OC)cc4n3)CC2)cc1 as the molecule, how does the Activity read?
Its Activity is “inactive”.

With COc1ccc(C(=O)N2CCN(C(=O)c3ccc(OC)cc3)CC2)cc1 as the molecule, how does the Activity read?
Its Activity is “inactive”.

Which Activity does the source give for COc1cc2nc(N3CCN(C(=O)c4ccc(Br)cc4)CC3)nc(N)c2cc1OC here?
Its Activity is “Active”.

For CSc1ccc(C(=O)N2CCN(C(=O)c3ccc(SC)cc3)CC2)cc1, which Activity is on record?
The Activity was “inactive”.

For COc1cc2nc(N3CCN(C(=O)C4COc5ccccc5O4)CC3)nc(NC(C)=O)c2cc1OC (centres undefined), which Activity is on record?
Its Activity is “inactive”.

With CCc1ccc(C(=O)N2CCN(c3nc(N)c4cc(OC)c(OC)cc4n3)CC2)cc1 as the molecule, how does the Activity read?
The Activity was “Active”.

With COc1cc2nc(N3CCN(C(=O)c4ccncc4)CC3)nc(N)c2cc1OC as the molecule, how does the Activity read?
Its Activity is “inactive”.

With COc1cc2nc(N3CCN(C(=O)c4ccco4)CC3)nc(N)c2cc1OC as the molecule, how does the Activity read?
The Activity was “inactive”.

Which Activity does the source give for COc1cc2nc(N3CCN(C(=O)Cc4ccc(OCc5ccccc5)cc4)CC3)nc(N)c2cc1OC here?
The Activity was “Active”.

COc1cc2nc(N3CCN(C(=O)c4ccccn4)CC3)nc(N)c2cc1OC was tested. Which Activity did it give?
The Activity was “inactive”.

How did the Activity turn out when COc1cc2nc(N3CCN(C(=O)Cc4ccc5ccccc5c4)CC3)nc(N)c2cc1OC was run?
The Activity was “Active”.

These molecules were tested against Ephrin type-A receptor 2 (Homo sapiens) (UniProt P29317) (assay: Binding affinity to EphA2 in human MDA-MB-231 cells assessed as induction of EphA2 receptor internalization at 0.4 uM after 1 hr by immunofluorescence microscopy).
Type: cell-based
Method in brief: (§2)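 MDA-MB-231 cells on fibronectin-coated coverslips, 24–48 h after seeding, treated 1 h with compound (0.4–50 µM) in 0.5% DMSO. Cells were then PFA-fixed on ice, permeabilized with NP-40 and immunostained with anti-EphA2 (D7) plus Alexa Fluor 488 secondary, with DAPI counterstain. Surface versus intracellular EphA2 was judged by fluorescence microscopy. Three independent repeats.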

Which Activity does the source give for COc1cc2nc(N3CCN(C(=O)CCCCCCCCCCC(=O)N4CCN(c5nc(N)c6cc(OC)c(OC)cc6n5)CC4)CC3)nc(N)c2cc1OC here?
The Activity was “Active”.

These molecules were tested against Ephrin type-A receptor 2 (Homo sapiens) (UniProt P29317) (assay: Binding affinity to EphA2 in human MDA-MB-231 cells assessed as induction of EphA2 receptor internalization at 50 uM after 1 hr by immunofluorescence microscopy).
Type: cell-based
Method in brief: as §2

For COc1cc2nc(N3CCN(C(=O)C4COc5ccccc5O4)CC3)nc(N)c2cc1OC (centres undefined), which Activity is on record?
The Activity was “Active”.

Each molecule was assayed on MDA-MB-231 (assay: Anticlonogenic activity against human MDA-MB-231 cells up to 10 uM after 14 days by crystal violet staining-based assay).
Type: functional, cell-based
Method in brief: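 Parental MDA-MB-231 cells, 1000/well, cultured 24 h, then exposed to 0, 0.08, 0.4, 2 or 10 µM compound in 0.5% DMSO for 14 days. Colonies were fixed in 4% paraformaldehyde, rinsed in 20% methanol and stained with 0.5% crystal violet. Three independent experiments.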

COc1cc2nc(N3CCN(C(=O)CCCCCCCCCCC(=O)N4CCN(c5nc(N)c6cc(OC)c(OC)cc6n5)CC4)CC3)nc(N)c2cc1OC was tested. Which Activity did it give?
Its Activity is “Active”.

With CCCCCC(=O)N1CCN(c2nc(N)c3cc(OC)c(OC)cc3n2)CC1 as the molecule, how does the Activity read?
Its Activity is “Active”.

For COc1cc2nc(N3CCN(C(=O)Cc4ccc(OCc5ccccc5)cc4)CC3)nc(N)c2cc1OC, which Activity is on record?
Its Activity is “Active”.

Each molecule was assayed against Ephrin type-A receptor 2 (Homo sapiens) (UniProt P29317) (assay: Agonist activity against EphA2 (unknown origin) overexpressed in MDA-MB-231-A2 cells assessed as increase in phosphorylated EphA2 levels at 50 uM after 30 mins by immunoprecipitation and immunoblot assay).
Type: cell-based
Method in brief: as §1

COc1cc2nc(N3CCN(C(=O)CCCCCCCCCCC(=O)N4CCN(c5nc(N)c6cc(OC)c(OC)cc6n5)CC4)CC3)nc(N)c2cc1OC was tested. Which Activity did it give?
Its Activity is “Active”.
